CYP2C9 act – increases human cytochrome P450 2C9 activity; activation factor at 5 µM; AID 1024; P11712; recombinant CYP2C9, luciferin-H conversion, luminescence; hits give high values; factor 1 = untreated enzyme, 0 = blocked; 1.4% of 96,000 active;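 active means activation factor of 2 or more for CYP2C9 at a 5 µM dose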;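 further: 0 = sulfaphenazole-blocked wells and 1 = vehicle-only wells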
HIV Rev-RRE inh – HIV Rev-RRE protein-RNA interaction inhibition; Rev peptide-RRE RNA binding, FRET; inhibition, % at 8 µM; 0.79% of 97,000 active; AID 704;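 active means inhibition above the screen-wide mean plus 3 SD, cut at about 35% in these data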;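 further: 0% = median DMSO wells and 100% = median Neomycin B control wells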
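System: Cy5-labelled duplex RRE RNA binding fluorescein-labelled HIV Rev peptide; Signal: fluorescein-to-Cy5 FRET, 480 nm excitation; Also added: labelled Rev peptide; Compound: one concentration, 8 µM nominal; Buffer or medium: HEPES pH 7.5 salt buffer with EDTA; Read-out: % inhibition of FRET ratio versus controls; Schedule: 5 min preincubation and 15 min binding, 25 °C.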
CYP2C19 inhib – blocks human cytochrome P450 2C19; P33261; CYP2C19 Supersomes, luciferin-H EGE luminescence, 30 min; inhibition, % at 5 µM; 21% of 96,000 active; AID 778;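 active means CYP2C19 inhibition above a set limit at 5 µM in the primary screen, cut at about 50% in these data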;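 further: plate controls were negative control wells for no effect and 2.5 mM tranylcypromine positive control for full effect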
CYP2C9 inhib – human CYP2C9 inhibition. P11712. CYP2C9 Supersomes, luciferin-H conversion, luminescence. inhibition, % at 5 µM. 20% of 96,000 active;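 active means blocking of liver enzyme CYP2C9 beyond about 50% at 5 µM, limit read from the data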
Cav3 T inh – human Cav3.2 channel inhibition, primary screen; O95180; Cav3.2-expressing cells, Fluo-4 calcium fluorescence FDSS; hits give low values; B-score at 10 µM; 4% of 100,000 active;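 active means single-dose well whose peak fluorescence ratio is a statistical outlier from its plate by either plate-standardised score or position-corrected B-score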
CYP2C19 activ – cytochrome P450 2C19 (human) activation. P33261. recombinant CYP2C19, luciferin-H EGE luminescence; hits give high values; 0 = fully inhibited enzyme, 1 = untreated enzyme. activation factor at 5 µM. 96,000 tested, under 10 active;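 active means activation factor of at least 2 at 5 µM in the primary screen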;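 further: 0 = wells with 2.5 mM tranylcypromine and 1 = vehicle-only wells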
Active calls of the source: *; x = no result given. In the library only some 27% were active in any assay of this set; here they are far more common.

SMILES	CYP2C9 act	HIV Rev-RRE inh	CYP2C19 inhib	CYP2C9 inhib	Cav3 T inh	CYP2C19 activ
CN(C)c1nc(SCCOC(=O)Nc2ccccc2)nc(N(C)C)n1	0.3	14	99*	68*	-4.7*	0
N#CC1=C(N)Oc2cc(N)ccc2C1c1ccc(F)cc1 (configuration not stated)	0.5	4	74*	50*	-3.5	0.3
O=C(CSc1nc2c(c(=O)n1-c1ccc(Cl)cc1)SCC2)Nc1nccs1	1.1	x	-12	-12	0.34	1.1
CCOC(=O)CNC(=O)CSc1nnc(-c2ccccc2OC)n1CC	1	6	2	4	0.53	1
CCCC(=O)Nc1nc2nc(-c3ccccc3)cc(=O)n2[nH]1	0.9	5	-6	14	0.3	1.1
CCN1CCN(S(=O)(=O)c2ccc(OC)c(Br)c2)CC1	2.6*	7	72*	-159	-0.021	0.3
CCOC(=O)C1CCCN(Cc2ccccc2C)C1 (configuration not stated)	1	x	88*	2	0.52	0.1
O=C(CSc1nc2c(c(=O)n1-c1ccccc1)SCC2)N1CCN(c2ccccc2)CC1	0.4	x	82*	63*	1.3	0.2
Cc1cc2n(n1)C(c1ccsc1)Nc1ccccc1-2 (configuration not stated)	0.4	7	61*	56*	-1.3	0.4
Cn1c(CN2CCOCC2)nnc1SCC(=O)NC1CCCCC1	x	7	x	x	-0.72	x
Cc1cc(C)n2nc(SCc3nc4ccccc4[nH]3)nc2n1	0.8	6	71*	20	-0.41	0.3
CN1CCN(c2nc3ccccc3nc2C(C#N)C(=O)OC2CCCCC2)CC1 (configuration not stated)	0.9	15	13	9	0.0087	0.9
c1csc(CNc2nc3ccccc3n2CCN2CCOCC2)c1	0.5	5	43	51*	0.48	0.6
Cc1cccc(N(C)S(=O)(=O)c2cccc3nsnc23)c1	1.7	x	64*	-70	-0.062	0.4
CN(CC(=O)N1CCc2ccccc21)S(=O)(=O)c1ccc(Cl)cc1	2.7*	8	60*	-167	-1.3	0.4
Cc1nc2ccccc2c(=O)n1C1CCCCCC1	0.9	-3	58*	13	-1.4	0.4
COc1ccc(CN2CCN(S(=O)(=O)c3ccc(F)cc3)CC2)c(OC)c1OC	0.6	7	87*	40	-0.03	0.1
Cc1cc(=O)oc2cc(Oc3ncccn3)ccc12	0.9	6	17	7	0.26	0.8
Cc1onc(-c2ccccc2)c1C(=O)Nc1ccc2c(c1)OCO2	0.2	3	99*	79*	0.066	0
O=C(O)CCC(=O)Nc1ccccc1C(=O)NCc1ccco1	x	5	x	x	-0.084	x
CNC(=O)CCn1nc(-c2ccccc2)c2ccccc2c1=O	0.9	6	21	12	0.26	0.8
Cc1cccn2c(=O)c3cc(C#N)c(=N)n(CC4CCCO4)c3nc12 (configuration not stated)	x	6	x	x	x	x
COc1ccccc1NS(=O)(=O)c1ccc(C)c(C(N)=O)c1	1	1	88*	-4	-0.33	0.1
Cc1ccc(N=Cc2ccc[nH]2)c(O)c1	1.1	5	1	-6	0.015	1
C=CCC(Nc1ccccc1)C12C=CC(O1)C(C(=O)OC)=C2C(=O)OC (configuration not stated)	x	1	x	x	1.6	x
SMILES	CYP2C9 act	HIV Rev-RRE inh	CYP2C19 inhib	CYP2C9 inhib	Cav3 T inh	CYP2C19 activ
COC(=O)c1cc(NC2c3ccccc3C(=O)N2Cc2ccco2)cc(C(=O)OC)c1 (configuration not stated)	0.7	1	77*	31	-0.03	0.2
CC(N=C1NS(=O)(=O)c2ccccc21)c1ccccc1 (configuration not stated)	0.9	2	26	9	-0.62	0.7
O=C(NCc1ccncc1)c1ccc(Br)o1	0.7	x	14	28	0.55	0.9
CCOC(=O)c1cnc2c(C)c(-c3ccccc3)[nH]n2c1=O	0.8	3	-10	22	-2.1	1.1
Cc1onc(-c2ccccc2Cl)c1C(=O)Nc1cc(=O)n(C)c(=O)n1C	x	5	x	x	x	x
Cc1cc(C)cc(OCC(=O)Nc2ccc(F)cc2)c1	1	8	59*	0	-1	0.4
CN=Cc1cc(-c2ccccc2)sc1O	1.3	2	24	-28	x	0.8
CC(OC(=O)c1nn(C)c(=O)c2ccccc12)C(=O)NCc1ccc2c(c1)OCO2 (configuration not stated)	0.2	1	38	78*	-1	0.6
N#CC1=C(N)NC(SCc2ccc(Cl)cc2)=C(C#N)C12CCCCC2	0	9	100*	100*	-4.1*	0
C/C=C/C=C\C(=O)Nc1cccc(C2=NOC3(C2)C[C@@H](C(N)=O)N(C(=O)c2cc([N+](=O)[O-])cc([N+](=O)[O-])c2)C3)c1 (some centres not stated)	x	x	x	x	0.029	x
CCN(CC)C(=O)c1csc(Nc2ccc(C)cc2)n1	0.4	5	81*	61*	-0.74	0.2
COC(=O)c1ccc(NC(=O)CSc2nnnn2C2CCCCC2)cc1	x	4	x	x	-0.81	x
COCC(=O)Nc1ccccc1C#N	1	1	4	-5	x	1
CCOc1cc(CNC(=O)CN2C(=O)c3ccccc3S2(=O)=O)ccc1OC	0.8	x	6	19	2	0.9
CCOC(=O)c1ccc(NC(=O)CCc2nc(-c3ccc(C)cc3)no2)cc1	0.1	18	70*	94*	-3	0.3
Cn1c(SCC(=O)N2CCc3ccccc32)nc2cccnc21	0.6	2	82*	37	-0.9	0.2
CCc1ccc(OC)c(S(=O)(=O)NCCOc2ccccc2)c1	0.8	13	75*	15	-1.4	0.2
c1ccc(CCc2nc(-c3ccccn3)no2)cc1	0.9	-4	55*	6	0.36	0.5
CCOc1ccc(S(=O)(=O)NCc2ccco2)c2ccccc12	1.1	13	64*	-14	-1.8	0.4
Cc1cc(C)n2nc(SCc3cc(=O)oc4cc(C)c(C)cc34)nc2n1	0.6	5	21	35	x	0.8
c1cncc(-c2nc(-c3cccs3)cs2)c1	0.7	-1	70*	27	0.063	0.3
